Source: PubChem BioAssay (several laboratories)
Tb hexokinase: Trypanosoma brucei hexokinase 1 inhibitors, primary screen, biochemical, G6PDH-coupled NADH absorbance, MLSCN library; hexokinase 1 [Trypanosoma brucei]; recombinant TbHK1, G6PDH-coupled NADH A340; inhibition, % at 10 µM; actives 0.11% (n = 220,000); AID 1430, 2008;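 active means inhibition of 50% or more in the single-dose primary screen; inactive means inhibition below 50%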
PfGluPho inh: PfG6PD enzyme inhibitors, primary screen, biochemical, fluorescence intensity, uHTS. glucose-6-phosphate dehydrogenase-6-phosphogluconolactonase (Plasmodium falciparum 3D7). PfGluPho enzyme, NADPH resazurin-diaphorase fluorescence. inhibition, % at 20 µM. actives 0.78% (n = 350,000). AID 504690, 2011;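 active means inhibition reaching at least a set limit at 20 µM in the primary screen, cut at about 59% in these data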;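 further: 0% = DMSO wells with substrate and 100% = DMSO wells lacking glucose-6-phosphate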
Diaph act CS: compounds boosting diaphorase resazurin reduction – biochemical, uHTS, resorufin fluorescence, counter-screen for diaphorase-coupled primary assays, primary screen. Diaphorase/resazurin coupled assay, 16 min; active compounds read high; 1 = vehicle wells, 0 = NADH-free wells. activation factor at 20 µM. actives 0.005% (n = 190,000). AID 1229, 2008;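 active means diaphorase activity raised at least twofold by the compound at 20 µM; inactive means activation factor below 2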
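Material: purified diaphorase enzyme from Clostridium kluyveri; Also added: 0.114 mM NADH and 0.1 mM resazurin, final amounts; Doses: single compound dose of 20 µM, 1% DMSO final; Times: 16 min enzyme reaction, ambient temperature; Detection: resorufin fluorescence, excitation 544 nm, emission 590 nm; Measure: increased resorufin signal from activators or reducing compounds.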
Diaphorase inh: diaphorase inhibitors and chemical oxidizers, primary screen, counter-screen for diaphorase-coupled primary assays, biochemical, uHTS, resorufin fluorescence. diaphorase resazurin-to-resorufin fluorescence, NADH, 16 min; bacterial (C. kluyveri) enzyme, not human. inhibition, % at 20 µM. actives 0.69% (n = 190,000). AID 1217, 2008;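 active means primary screen inhibition at 20 µM above a set limit, cut at about 50% in these data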;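 further: plate controls were DMSO with full reaction for no effect and wells lacking NADH for full effect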
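System: Diaphorase enzyme from Clostridium kluyveri | Amount: Enzyme working solution with 0.14 U/mL diaphorase | Benchmarks: No-NADH positive control and DMSO neutral control | Signal: Fluorescence of resorufin formed from resazurin, Ex 544/Em 590 nm | Schedule: 16-min room-temperature incubation before reading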
G6PDH CS: L. mesenteroides G6PDH inhibitors, counter-screen for G6PDH-coupled screening assays, biochemical, Leuconostoc mesenteroides enzyme; actives 0.12% (n = 200,000); Purified L. mesenteroides G6PDH, diaphorase/resazurin coupled fluorescence, 45 min; inhibition, % at 5 µM; in the data active means inhibition above about 50%
HKDC1 inh: HKDC1 hexokinase inhibitors, primary screen, biochemical, fluorescence, uHTS; inhibition, % at 20 µM; recombinant HKDC1, G6PDH/diaphorase resazurin coupled fluorescence; Q2TB90; actives 0.16% (n = 340,000); AID 493160, 2011;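 active means inhibition above about 35% when tested at 20 µM, limit read from the data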;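 further: plate controls were DMSO wells with enzyme for no effect and DMSO wells lacking enzyme for full effect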
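Material – in-house recombinant HK5 (HKDC1) enzyme · Quantity – HKDC1 at 5 µg/mL · Buffer or medium – pH 8.0 Tris buffer with 10 mM MgCl2 · Reagent – glucose with 1 mM ATP · Dosing – single 20 µM dose · Times – reaction time 90 min, room temperature, protected from light · Technique – resorufin fluorescence at 613 nm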
* = called active by the depositor; . = no result given. Compounds with a hit are over-represented: about 1.3% of the library has one in this group of screens.

SMILES	Tb hexokinase	PfGluPho inh	Diaph act CS	Diaphorase inh	G6PDH CS	HKDC1 inh
CC(=O)Oc1ccc2c(=O)c(Oc3ccccc3)c(C)oc2c1OC(C)=O	22.6	-3.4	0.3	65.4*	22.1	-4.1
c1ccc(Cc2nnc(N3CCOCC3)c3ccccc23)cc1	-4.1	-10.6	1	2.5	56.0*	2.4
Cc1ncc(CO)c(/C=N/NC(=O)c2cc(O)c(O)c(O)c2)c1O	-4.2	.	0.4	59.7*	2.1	.
O=Cc1ccc(Sc2nnc(-c3ccccc3)o2)c([N+](=O)[O-])c1	36.6	94.0*	0.8	24.8	-6.2	42.8*
O=C(CCc1ccccc1)NC(c1cccs1)c1cc(Cl)c2cccnc2c1O (stereo not given)	28.4	-19.1	1.1	-5.9	3.9	-28.2
COC(=O)c1cc2ccccc2c([N+](=O)[O-])c1O	.	1.0	.	.	.	1.4
Cc1ccc2nc(-c3cccc(S(=O)(=O)N(C)C)c3)cn2c1	-6.9	50.2	0.9	5.5	6.5	1.6
CN(C)c1ccc2c(O)cc(=O)n(C)c2c1	-26.0	38.6	0.4	60.4*	6.8	10.0
O=C(N/N=C/c1ccc(-c2ccccc2[N+](=O)[O-])o1)[C@H]1C[C@@H]1c1ccccc1	-10.0	8.1	0.5	51.7*	12.8	6.6
CCn1nnc2cc(C(=O)NCCc3ccccc3F)ccc21	.	-19.1	.	.	.	0.8
O=C1c2ccc3c4c(ccc(c24)C(=O)N1c1ccc(O)cc1)C(=O)N(c1ccc(O)cc1)C3=O	-8.1	29.4	0.9	10.6	10.1	55.8*
Cc1cc(C)c2c(=O)n(CC(=O)NCCCN3CCOCC3)sc2n1	-4.0	70.3*	1.1	-7.4	16.2	7.0
CC(=O)NC(c1cccs1)c1cc([N+](=O)[O-])c2cccnc2c1O (stereo not given)	2.2	22.0	0.6	44.0	61.2*	10.3
Cn1c(CNc2ccccc2O)nc2ccccc21	-0.9	20.9	0.6	39.7	60.7*	8.5
O=C1CS/C(=N\C(=O)N2c3ccccc3Sc3ccccc32)N1	-6.7	-7.2	0.3	70.1*	7.8	9.6
COc1cccc(C(=O)Nc2nnc(-c3ccccc3)s2)c1OC	.	-20.0	.	.	.	0.5
CCn1c(SCC(=O)c2ccc(O)c(O)c2)nnc1-c1ccc(C)cc1	28.1	-53.5	0.4	56.0*	-0.3	-15.3
O=C(COc1cccc(F)c1)Nc1ccc2[nH]c(=O)[nH]c2c1	-1.9	6.3	0.4	55.4*	10.0	-0.4
CC(=O)NC(c1ccccc1)c1cc([N+](=O)[O-])c2cccnc2c1O (stereo not given)	6.3	28.9	0.4	56.1*	60.8*	15.3
CN(C)S(=O)(=O)c1ccc(C(=O)NC(=O)CSc2nncs2)cc1	.	8.2	.	.	.	-2.6
COCCN(C(=O)CCC(=O)Nc1cc(C)on1)C(C(=O)NC(C)(C)C)c1cccc(OC)c1OC (stereo not given)	.	-8.3	.	.	.	3.1
O=C1c2ccccc2C(=O)N1/N=C/c1ccc(O)c(O)c1	-8.6	-22.7	0.5	51.6*	12.1	-1.5
NC(=O)COc1ncn(-c2ccccc2)n1	-0.4	-9.2	0.9	12.7	5.7	-6.8
Cc1ccc(NC(=S)Nc2cccc3cnccc23)c(C)c1	-9.1	21.2	0.4	59.1*	16.5	14.1
O=C(/C=C/c1ccco1)N1CCc2ccccc21	-28.5	9.6	0.7	29.1	4.3	15.3
SMILES	Tb hexokinase	PfGluPho inh	Diaph act CS	Diaphorase inh	G6PDH CS	HKDC1 inh
C#CCOCCOCCOCCNc1nc(N2CCN(C(=O)CCCCCCCCCCNC(=O)[C@H]([C@@H](C)CC)n3cc(CCCCN=C(N)N)nn3)CC2)nc(N2CCN(C(=O)CCCCCCCCCCNC(=O)[C@H](CCCCN)n3cc(C)nn3)CC2)n1	.	72.1*	.	.	.	9.7
Cc1ccc(Cc2c(-c3ccc(C)cc3)nc3ccc(Br)cn23)cc1	.	47.9	.	.	.	.
O=C(/C=C1\NC2(CCCC2)Cc2ccccc21)C(=O)N/N=C/c1ccc(O)c(O)c1	9.3	13.6	0.3	74.0*	-0.4	-2.4
CCC1(C)Cc2c(sc3nnn(Cc4ccccc4Cl)c(=O)c23)CO1 (stereo not given)	-2.1	20.5	0.4	57.3*	3.7	-5.5
CC(=O)Nc1ccc(C(=O)OCC(=O)N(Cc2ccccc2)C(C)(C)C)cc1	-13.3	-4.2	0.5	53.9*	0.0	-7.6
O=C(Nc1scc(-c2ccc(F)cc2)c1C(=O)O)c1ccco1	-27.5	-7.1	0.9	9.8	4.7	10.5
Cc1ccc(-c2ccc(=O)n(CC(=O)NCCN3CCCCC3C)n2)cc1 (stereo not given)	-1.9	-10.4	0.5	52.6*	10.2	-4.0
NC(=O)c1ccc(N=Cc2ccc([N+](=O)[O-])s2)cc1	15.4	72.3*	0.9	8.9	11.1	14.3
COc1cc(OC)c2c(=O)cc(-c3cccnc3)oc2c1	-28.3	1.6	.	.	.	0.7
Nc1ccc2c(c1)Nc1ccccc1CC2	0.0	19.8	0.4	61.5*	27.5	-0.8
O=C(Nc1ccccc1)C1Cc2ccccc2CN1C(=O)c1ccco1 (stereo not given)	-7.9	10.9	0.9	12.2	12.7	-1.9
O=C(O)c1ccccc1-c1ccc(/C=c2\sc3nc4cc(Br)cnc4n3c2=O)o1	10.2	58.9	0.4	56.1*	16.1	67.8*
Nc1cccc(-c2nc3ccccc3[nH]2)c1	-5.3	4.7	1	1.2	1.1	3.1
CN1C(=O)CSC1=Nc1ccc(Br)cc1	.	-8.2	.	.	.	-4.3
Cc1ccc2c(c1C)NC(C(=O)O)C1CC=CC21 (stereo not given)	.	-8.7	0.6	42.7	9.3	38.4*
S=c1[nH]c(-c2ccccc2)cn1/N=C/c1ccccc1Br	-4.6	34.6	0.5	46.1	-5.5	2.6
Oc1c(CN2CCOCC2)cc(COCc2ccccc2)c2cccnc12	-11.9	-27.2	0.5	52.8*	-4.0	4.9
NC(=O)c1sc2nc3c(c(-c4ccco4)c2c1N)CCC3	-9.0	9.2	0.2	80.8*	-4.1	4.1
Oc1ccc(-c2nc3c4c(ncn3n2)-c2ccccc2CC42CCCC2)cc1	-0.4	13.7	0.8	21.5	2.7	0.5
COc1ccccc1CNC(=O)CCN=C1NS(=O)(=O)c2ccccc21	.	-2.0	.	.	.	0.0
CC(=O)Nc1ccc(S(=O)(=O)NNC(=O)c2ccc([N+](=O)[O-])cc2)cc1	.	-5.6	.	.	.	-2.4
